{"source": "ChEMBL document CHEMBL4364267", "about": "“Hydrogen sulfide donating ent-kaurane and spirolactone-type 6,7-seco-ent-kaurane derivatives: Design, synthesis and antiproliferative properties” (Eur J Med Chem, 2019)", "key": {"[1]": {"test_system": "Bel-7402", "experiment": "Antiproliferative activity against human Bel7402 cells assessed as reduction in cell viability after 72 hrs by MTT assay", "assay_type": "functional, cell-based", "conditions": "Bel-7402, 72 h", "procedure,_shortened": "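MTT assay over 72 h, compounds at 64, 16, 4, 1, 0.25, 0.0625 and 0.015625 μM. MTT solution (5 mg/mL) and DMSO added afterwards, 10 min at room temperature, absorbance read at 490 nm. IC50 calculated as the mean ± SD of three independent experiments.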"}, "[2]": {"test_system": "Bel-7402", "experiment": "Induction of apoptosis in human Bel7402 cells assessed as reduction in Bcl-2 expression at 0.90 to 1.80 uM after 48 hrs by Western blot analysis", "assay_type": "functional, cell-based"}, "[3]": {"test_system": "Bel-7402", "experiment": "Cell cycle arrest in human Bel7402 cells assessed as accumulation of cells at G2 phase at 1.80 uM after 48 hrs by propidium iodide/RNase staining based flow cytometric analysis (reference value: 29.97%)", "assay_type": "functional"}, "[4]": {"test_system": "Bel-7402", "experiment": "Induction of apoptosis in human Bel7402 cells assessed as late apoptotic cells at 0.90 uM after 48 hrs by Annexin V-FITC/propidium iodide staining based flow cytometry (reference value: 0.68%)", "assay_type": "functional", "procedure,_shortened": "(§1)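 Bel-7402 cells in 6-well plates treated with 0, 0.45, 0.90 or 1.80 μM, washed twice with PBS and resuspended in annexin V binding buffer. Stained with annexin V-FITC and PI for 15 min at room temperature in the dark, then analysed by flow cytometry. Methods state 24 h exposure; the figure legend states 48 h.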"}, "[5]": {"test_system": "Bel-7402", "experiment": "Cell cycle arrest in human Bel7402 cells assessed as accumulation of cells at G1 phase after 48 hrs by propidium iodide/RNase staining based flow cytometric analysis", "assay_type": "functional"}, "[6]": {"test_system": "Bel-7402", "experiment": "Induction of apoptosis in human Bel7402 cells assessed as necrotic cells at 1.80 uM after 48 hrs by Annexin V-FITC/propidium iodide staining based flow cytometry (reference value: 0.01%)", "assay_type": "functional", "procedure,_shortened": "as §1"}, "[7]": {"test_system": "Bel-7402", "experiment": "Induction of apoptosis in human Bel7402 cells assessed as increase in cytochrome C expression at 0.90 to 1.80 uM after 48 hrs by Western blot analysis", "assay_type": "functional, cell-based"}, "[8]": {"test_system": "Bel-7402", "experiment": "Cell cycle arrest in human Bel7402 cells assessed as accumulation of cells at S phase at 0.90 uM after 48 hrs by propidium iodide/RNase staining based flow cytometric analysis (reference value: 39.09%)", "assay_type": "functional"}, "[9]": {"test_system": "Bel-7402", "experiment": "Induction of morphological changes in human Bel7402 cells assessed as chromatin shrinkage at 0.45 to 1.80 uM after 48 hrs by Hoechst 33258 staining-based fluorescent microscopic analysis", "assay_type": "functional, cell-based", "procedure,_shortened": "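Bel-7402 cells cultured 24 h in 6-well plates at 37 °C, then exposed 48 h to 0, 0.45, 0.90 or 1.80 μM. Harvested by mild trypsinization and washed twice with PBS. Stained with Hoechst 33258 (2 mg/mL) for 15 min at room temperature in the dark, washed, and viewed by fluorescence microscopy.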"}, "[10]": {"test_system": "Bel-7402", "experiment": "Induction of apoptosis in human Bel7402 cells assessed as late apoptotic cells at 0.45 uM after 48 hrs by Annexin V-FITC/propidium iodide staining based flow cytometry (reference value: 0.68%)", "assay_type": "functional", "procedure,_shortened": "as §1"}, "[11]": {"test_system": "Bel-7402", "experiment": "Induction of apoptosis in human Bel7402 cells assessed as necrotic cells at 0.45 uM after 48 hrs by Annexin V-FITC/propidium iodide staining based flow cytometry (reference value: 0.01%)", "assay_type": "functional", "procedure,_shortened": "as §1"}, "[12]": {"test_system": "Bel-7402", "experiment": "Cell cycle arrest in human Bel7402 cells assessed as accumulation of cells at G1 phase at 0.90 uM after 48 hrs by propidium iodide/RNase staining based flow cytometric analysis (reference value: 30.95%)", "assay_type": "functional"}, "[13]": {"test_system": "Bel-7402", "experiment": "Induction of apoptosis in human Bel7402 cells assessed as viable cells at 0.45 uM after 48 hrs by Annexin V-FITC/propidium iodide staining based flow cytometry (reference value: 97.22%)", "assay_type": "functional", "conditions": "Bel-7402, 48 h, read-out: Activity", "procedure,_shortened": "as §1"}, "[14]": {"experiment": "Selectivity index, ratio of IC50 for human L02 cells to IC50 for human Bel7402 cells after 72 hrs by MTT assay", "assay_type": "toxicity", "conditions": "L02 cells versus Bel7402 cells, read-out: Ratio IC50"}, "[15]": {"experiment": "Induction of H2S generation in PBS containing Na2S and MB+ cocktail in presence of TCEP/L-cysteine measured at 15 to 20 mins after 20 mins compound incubation by methylene blue dye based UV-Vis spectrophotometric method", "assay_type": "functional", "procedure,_shortened": "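Na2S standards (5–150 μM) in sodium phosphate buffer reacted 20 min at room temperature with methylene blue cocktail (FeCl3/HCl, N,N-dimethyl-1,4-phenylenediamine/HCl, Zn(OAc)2) to build a 670 nm calibration curve. Compounds from 40 mM THF stock added to phosphate buffer with 1 mM TCEP or L-cysteine. Aliquots taken into the cocktail at set times, incubated 20 min, read at 670 nm. Mean of three experiments.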"}, "[16]": {"test_system": "Bel-7402", "experiment": "Induction of mitochondrial membrane potential loss in human Bel7402 cells assessed as cell population with mitochondrial membrane potential collapse at 0.90 uM after 48 hrs by JC1 staining-based flow cytometry analysis (reference value: 1.28%)", "assay_type": "functional", "procedure,_shortened": "(§2)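 Bel-7402 cells in 6-well plates exposed for 48 h to 0, 0.45, 0.90 or 1.80 μM, DMSO as vehicle. Washed with PBS and stained with JC-1 at room temperature in the dark. Cells with collapsed membrane potential counted by flow cytometry.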"}, "[17]": {"test_system": "Bel-7402", "experiment": "Induction of mitochondrial membrane potential loss in human Bel7402 cells assessed as cell population with intact mitochondrial membrane potential at 0.90 uM after 48 hrs by JC1 staining-based flow cytometry analysis (reference value: 98.67%)", "assay_type": "functional", "procedure,_shortened": "as §2"}, "[18]": {"test_system": "Bel-7402", "experiment": "Induction of apoptosis in human Bel7402 cells assessed as viable cells at 1.80 uM after 48 hrs by Annexin V-FITC/propidium iodide staining based flow cytometry (reference value: 97.22%)", "assay_type": "functional", "conditions": "Bel-7402, 48 h, read-out: Activity", "procedure,_shortened": "as §1"}, "[19]": {"test_system": "Bel-7402", "experiment": "Induction of apoptosis in human Bel7402 cells assessed as late apoptotic cells at 1.80 uM after 48 hrs by Annexin V-FITC/propidium iodide staining based flow cytometry (reference value: 0.68%)", "assay_type": "functional", "procedure,_shortened": "as §1"}, "[20]": {"test_system": "Bel-7402", "experiment": "Induction of apoptosis in human Bel7402 cells assessed as increase in cleaved PARP expression at 0.45 to 1.80 uM after 48 hrs by Western blot analysis", "assay_type": "functional, cell-based"}, "[21]": {"test_system": "Bel-7402", "experiment": "Induction of apoptosis in human Bel7402 cells assessed as reduction in Bcl-xl expression at 0.90 to 1.80 uM after 48 hrs by Western blot analysis", "assay_type": "functional, cell-based"}, "[22]": {"test_system": "Bel-7402", "experiment": "Cell cycle arrest in human Bel7402 cells assessed as accumulation of cells at G1 phase at 1.80 uM after 48 hrs by propidium iodide/RNase staining based flow cytometric analysis (reference value: 30.95%)", "assay_type": "functional"}}, "note": "The source made the active and inactive calls. The calls are words filed in the database; no cut-off is given here."}
{"smiles": "C=C1C(=O)[C@@]23C(=O)OC[C@]4(C(=O)CCC(C)(C)[C@H]4C=O)[C@@H]2CC[C@@H]1[C@H]3OC(=O)CCCC(=O)Oc1ccc(-c2cc(=S)ss2)cc1", "values": [{"measurement": "IC50", "setting": "[1]", "value": 0.88, "unit": "µM"}, {"measurement": "Activity", "setting": "[2]", "value": "Active"}, {"measurement": "Activity", "setting": "[3]", "value": 15.91, "unit": "%"}, {"measurement": "Activity", "setting": "[4]", "value": 12.3, "unit": "%"}, {"measurement": "Activity", "setting": "[5]", "value": "Dose-dependent effect"}, {"measurement": "Activity", "setting": "[6]", "value": 1.05, "unit": "%"}, {"measurement": "Activity", "setting": "[7]", "value": "Active"}, {"measurement": "Activity", "setting": "[8]", "value": 37.9, "unit": "%"}, {"measurement": "Activity", "setting": "[9]", "value": "Active"}, {"measurement": "Activity", "setting": "[10]", "value": 7.73, "unit": "%"}, {"measurement": "Activity", "setting": "[11]", "value": 0.11, "unit": "%"}, {"measurement": "Activity", "setting": "[12]", "value": 42.3, "unit": "%"}, {"measurement": "viability at 0.45 µM", "setting": "[13]", "value": 82.2, "unit": "%"}, {"measurement": "selectivity ratio at 72 h", "setting": "[14]", "value": 24}, {"measurement": "Activity", "setting": "[15]", "value": "Active"}, {"measurement": "Activity", "setting": "[16]", "value": 30.96, "unit": "%"}, {"measurement": "Activity", "setting": "[17]", "value": 69.04, "unit": "%"}, {"measurement": "viability at 1.8 µM", "setting": "[18]", "value": 43.6, "unit": "%"}, {"measurement": "Activity", "setting": "[19]", "value": 36.64, "unit": "%"}, {"measurement": "Activity", "setting": "[20]", "value": "Active"}, {"measurement": "Activity", "setting": "[21]", "value": "Active"}, {"measurement": "Activity", "setting": "[22]", "value": 49.56, "unit": "%"}]}
